Here are results for 11 molecules from ChEMBL document CHEMBL3045952, “Design, synthesis, and fungicidal activity of novel analogues of pyrrolnitrin” (J Agric Food Chem, 2009).

Holding throughout (type): functional
Conditions in all cases: read-out: GI

Assay [1] relates to Botryosphaeria berengeriana. Put plainly: Fungicidal activity against Botryosphaeria berengeriana assessed as mycelium growth inhibition at 10 ug/mL by mycelium growth rate method. The procedure, abridged: (§1)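 In vitro mycelium growth rate method, with fenpiclonil as control. Compounds were tested at 50, 20 and 10 μg mL-1. Mycelial diameters were measured once the mycelia had grown completely. Inhibition (%) = (D1 − D2)/D1 × 100, where D1 is the mean mycelial diameter in the blank and D2 is the mean diameter with compound.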

In assay [2] the test system is Alternaria solani. Description: Fungicidal activity against Alternaria solani assessed as mycelium growth inhibition at 20 ug/mL by mycelium growth rate method. The procedure, abridged: as §1
The subject of assay [3] is Fusarium oxysporum. Put plainly: Fungicidal activity against Fusarium oxysporum assessed as mycelium growth inhibition at 50 ug/mL by mycelium growth rate method. The procedure, abridged:
as §1

The test system of assay [4] is Mycosphaerella arachidis. Put plainly: Fungicidal activity against Mycosphaerella arachidis assessed as mycelium growth inhibition at 20 ug/mL by mycelium growth rate method. The method, boiled down: as §1
The test system of assay [5] is Mycosphaerella arachidis. Put plainly: Fungicidal activity against Mycosphaerella arachidis assessed as mycelium growth inhibition at 50 ug/mL by mycelium growth rate method. The procedure, abridged: as §1
The subject of assay [6] is Botryosphaeria berengeriana. Put plainly: Fungicidal activity against Botryosphaeria berengeriana assessed as mycelium growth inhibition at 50 ug/mL by mycelium growth rate method. The method, boiled down:
as §1

Assay [7] concerns Mycosphaerella arachidis. Description: Fungicidal activity against Mycosphaerella arachidis assessed as mycelium growth inhibition at 10 ug/mL by mycelium growth rate method. The procedure, abridged:
as §1

Assay [8] concerns Alternaria solani. Description: Fungicidal activity against Alternaria solani assessed as mycelium growth inhibition at 50 ug/mL by mycelium growth rate method. The method, boiled down:
as §1

For assay [9], the system named is Alternaria solani. Put plainly: Fungicidal activity against Alternaria solani assessed as mycelium growth inhibition at 10 ug/mL by mycelium growth rate method. The method, boiled down:
as §1

Assay [10] has as its system Fusarium oxysporum. Put plainly: Fungicidal activity against Fusarium oxysporum assessed as mycelium growth inhibition at 10 ug/mL by mycelium growth rate method. The procedure, abridged: as §1
Assay [11] deals with Fusarium graminearum. Description: Fungicidal activity against Fusarium graminearum assessed as mycelium growth inhibition at 50 ug/mL by mycelium growth rate method. The procedure, abridged:
as §1

Assay [12] deals with Botryosphaeria berengeriana. Description: Fungicidal activity against Botryosphaeria berengeriana assessed as mycelium growth inhibition at 20 ug/mL by mycelium growth rate method. The method, boiled down: as §1
Assay [13] has as its system Fusarium graminearum. Description: Fungicidal activity against Fusarium graminearum assessed as mycelium growth inhibition at 20 ug/mL by mycelium growth rate method. The procedure, abridged:
as §1

The test system of assay [14] is Fusarium graminearum. Put plainly: Fungicidal activity against Fusarium graminearum assessed as mycelium growth inhibition at 10 ug/mL by mycelium growth rate method. The method, boiled down: as §1
The test system of assay [15] is Fusarium oxysporum. Put plainly: Fungicidal activity against Fusarium oxysporum assessed as mycelium growth inhibition at 20 ug/mL by mycelium growth rate method. The method, boiled down: as §1

For the molecule `O=[N+]([O-])c1cc(-c2ccccc2[N+](=O)[O-])cs1`, the inhibition of growth at 10 µg/mL in [1] is 0%; in assay [7], 8%; in assay [9], 6%; in [10], 0%; in assay [14] it was 1%. Moreover, the inhibition of growth at 20 µg/mL worked out at 16% in assay [2]; 16% in assay [4]; 9% in assay [12]; 7% in [13]; 0% in assay [15]. Moreover, the inhibition of growth at 50 µg/mL in assay [3] worked out at 0%; in assay [5], 20%; in [6] it was 20%; in assay [8] it was 22%; in [11], 25%.
`O=[N+]([O-])c1cc(Cl)ccc1-c1ccsc1`: the inhibition of growth at 10 µg/mL amounted to 14% in assay [1]; 0% in assay [7]; 0% in assay [9]; 25% in [10]; 13% in [14]. For the same molecule, the inhibition of growth at 20 µg/mL is 20% in [2]; 6% in assay [4]; 38% in assay [12]; 21% in assay [13]; 43% in assay [15]. For the same molecule, the inhibition of growth at 50 µg/mL in assay [3] amounted to 75%; in assay [5] it was 25%; in [6], 80%; in [8] it was 55%; in assay [11], 39%.
Consider `O=[N+]([O-])c1cc(-c2ccc(Cl)cc2[N+](=O)[O-])cs1`, for which the inhibition of growth at 10 µg/mL in assay [1], in [7], in assay [9], in assay [10] and in assay [14] was 0% in each case. Also, the inhibition of growth at 20 µg/mL in assay [2], in assay [4], in [12], in assay [13] and in assay [15] was 0% each time. Also, the inhibition of growth at 50 µg/mL in assay [3] is 17%; in [5], 2%; in assay [6], 2%; in assay [8] it was 19%; in assay [11] it was 4%.
With `O=[N+]([O-])c1cc(-c2cc(F)ccc2[N+](=O)[O-])cs1`, the inhibition of growth at 10 µg/mL in assay [1], in [7], in assay [9], in assay [10] and in [14] was 0% throughout. Also, the inhibition of growth at 20 µg/mL in assay [2] came to 16%; in [4], 22%; in assay [12] it was 8%; in assay [13], 0%; in assay [15] it was 10%. The inhibition of growth at 50 µg/mL was determined as 28% in assay [3]; 33% in [5]; 27% in assay [6]; 35% in assay [8]; 16% in assay [11].
As for `O=[N+]([O-])c1ccc(F)cc1-c1ccsc1[N+](=O)[O-]`, the inhibition of growth at 10 µg/mL in assay [1], in assay [7], in assay [9], in assay [10] and in [14] was 0% in each case. Moreover, the inhibition of growth at 20 µg/mL amounted to 16% in assay [2]; 0% in assay [4]; 0% in assay [12]; 0% in [13]; 0% in [15]. For the same molecule, the inhibition of growth at 50 µg/mL in [3] was found to be 21%; in assay [5] it was 11%; in assay [6], 10%; in assay [8], 29%; in assay [11], 0%.
`O=[N+]([O-])c1ccccc1-c1ccsc1[N+](=O)[O-]`: the inhibition of growth at 10 µg/mL was 0% in assay [1]; 8% in assay [7]; 9% in assay [9]; 0% in assay [10]; 6% in [14]. Also, the inhibition of growth at 20 µg/mL in assay [2] was 16%; in [4], 16%; in assay [12], 25%; in assay [13], 14%; in assay [15] it was 13%. In addition, the inhibition of growth at 50 µg/mL in [3] amounted to 22%; in assay [5], 25%; in [6], 30%; in [8], 25%; in [11], 23%.
With `O=[N+]([O-])c1ccc(F)cc1-c1ccsc1`, the inhibition of growth at 10 µg/mL in assay [1] is 0%; in [7], 0%; in [9] it was 5%; in [10], 18%; in [14], 21%. Besides, the inhibition of growth at 20 µg/mL was determined as 25% in assay [2]; 12% in assay [4]; 36% in assay [12]; 43% in [13]; 50% in [15]. The inhibition of growth at 50 µg/mL in assay [3] was determined as 87%; in assay [5], 25%; in assay [6] it was 72%; in [8] it was 75%; in assay [11], 65%.
`O=[N+]([O-])c1cc(-c2ccc(F)cc2[N+](=O)[O-])cs1`: the inhibition of growth at 10 µg/mL in [1] was found to be 4%; in assay [7], 11%; in [9] it was 6%; in [10], 7%; in [14] it was 0%. Also, the inhibition of growth at 20 µg/mL in assay [2] was determined as 25%; in assay [4], 27%; in assay [12], 10%; in assay [13], 0%; in assay [15] it was 17%. Further, the inhibition of growth at 50 µg/mL in assay [3] was found to be 25%; in assay [5] it was 44%; in [6], 46%; in [8] it was 41%; in assay [11] it was 12%.
Regarding `O=[N+]([O-])c1cc(-c2c(Cl)cc(Cl)cc2[N+](=O)[O-])cs1`, the inhibition of growth at 10 µg/mL in assay [1] stood at 10%; in [7], 5%; in assay [9], 25%; in [10] it was 21%; in assay [14], 8%. Also, the inhibition of growth at 20 µg/mL in [2] was 32%; in assay [4], 16%; in [12] it was 17%; in assay [13], 16%; in [15], 32%. Moreover, the inhibition of growth at 50 µg/mL in assay [3] is 39%; in [5], 27%; in assay [6], 25%; in assay [8] it was 41%; in assay [11] it was 24%.
In the case of `O=[N+]([O-])c1ccccc1-c1ccsc1`, the inhibition of growth at 10 µg/mL in [1] was determined as 20%; in [7], 0%; in assay [9], 0%; in [10], 12%; in [14] it was 13%. For the same molecule, the inhibition of growth at 20 µg/mL in assay [2] is 30%; in assay [4], 0%; in assay [12], 68%; in assay [13] it was 43%; in assay [15], 31%. Besides, the inhibition of growth at 50 µg/mL in assay [3] worked out at 68%; in assay [5], 18%; in assay [6], 88%; in assay [8], 75%; in [11], 65%.
For the molecule `O=[N+]([O-])c1cc(-c2cc(Cl)c(F)cc2[N+](=O)[O-])cs1`, the inhibition of growth at 10 µg/mL in [1], in assay [7], in [9], in assay [10] and in assay [14] was 0% each time. Besides, the inhibition of growth at 20 µg/mL in [2] turned out to be 16%; in [4] it was 11%; in assay [12], 2%; in assay [13] it was 0%; in assay [15], 7%. Also, the inhibition of growth at 50 µg/mL in assay [3] is 10%; in [5], 16%; in assay [6] it was 14%; in assay [8], 25%; in assay [11], 0%.
